Each compound was assayed on Taenia crassiceps (assay: 1 Minimum inhibitory concentration to prevent all movement of cysts and evaginated scoleces of in vitro Taenia crassiceps screen after 48 h).
Format: functional
In short: (§1)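 Taenia crassiceps cysts taken from mice, pepsin-treated (0.05% in HCl, pH 2.0, 5 min, 37 °C) and washed three times in Hank's balanced salt solution. Compound added as a methylcellulose suspension (final 10 μg/mL) in CMRL 1066-based medium with fetal calf serum, glucose, taurocholate, yeast extract, HEPES and antibiotics, at 37 °C. Invaginated and evaginated cysts scored at 24 and 48 h. Actives titrated for MIC.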

MIC, < 0.1 µg/mL:
O=C(C1CCCCC1)N1CC(=O)N2CCCc3ccccc3C2C1 (single isomer, unassigned; (-)) [EPSIPRANTEL]

What follows are compounds tested on Taenia crassiceps (assay: Minimum inhibitory concentration to prevent all movement of cysts and evaginated scoleces of in vitro Taenia crassiceps screen after 48 h).
Format: functional
In short: as §1

MIC, > 10 µg/mL:
O=C(C1CCOCC1)N1CC(=O)N2CCCc3ccccc3C2C1 (stereo unspecified)
O=C(c1ccc([N+](=O)[O-])cc1)N1CC(=O)N2CCCc3ccccc3C2C1 (stereo unspecified)
O=C(C1CCCCC1)N1CC(=O)N2CCSc3ccccc3C2C1 (stereo unspecified)
CC(C)C(=O)N1CC(=O)N2CCCc3ccccc3C2C1 (stereo unspecified)
O=C(C1CCC1)N1CC(=O)N2CCCc3ccccc3C2C1 (stereo unspecified)
CCCCCC(=O)N1CC(=O)N2CCCc3ccccc3C2C1 (stereo unspecified)
O=C(c1ccc(O)cc1)N1CC(=O)N2CCCc3ccccc3C2C1 (stereo unspecified)
O=C(C1CCCCCC1)N1CC(=O)N2CCCc3ccccc3C2C1 (stereo unspecified)
O=C(c1ccc(Cl)cc1)N1CC(=O)N2CCCc3ccccc3C2C1 (stereo unspecified)
Nc1cccc(C(=O)N2CC(=O)N3CCCc4ccccc4C3C2)c1 (stereo unspecified)
O=C(c1ccc(F)cc1)N1CC(=O)N2CCCc3ccccc3C2C1 (stereo unspecified)
CC(=O)N1CC(=O)N2CCCc3ccccc3C2C1 (stereo unspecified)
O=C(C1CCCCC1)N1CC(=S)N2CCCc3ccccc3C2C1 (stereo unspecified)
COc1ccc(C(=O)N2CC(=O)N3CCCc4ccccc4C3C2)cc1 (stereo unspecified)
COc1cc2c(cc1OC)C1CN(C(=O)C3CCCCC3)CC(=O)N1CCC2 (stereo unspecified)
O=C(c1cccc(Cl)c1)N1CC(=O)N2CCCc3ccccc3C2C1 (stereo unspecified)
Cc1cccc(C(=O)N2CC(=O)N3CCCc4ccccc4C3C2)c1 (stereo unspecified)
CN(C)c1ccc(C(=O)N2CC(=O)N3CCCc4ccccc4C3C2)cc1 (stereo unspecified)
O=C(c1cccnc1)N1CC(=O)N2CCCc3ccccc3C2C1 (stereo unspecified)
Cc1ccccc1C(=O)N1CC(=O)N2CCCc3ccccc3C2C1 (stereo unspecified)
Cl.O=C(C1CCCCC1)N1CCN2CCCc3ccccc3C2C1 (stereo unspecified)

MIC, ≤ 10 µg/mL:
Cc1ccc(C(=O)N2CC(=O)N3CCCc4ccccc4C3C2)cc1 (stereo unspecified)
O=C(c1cccc([N+](=O)[O-])c1)N1CC(=O)N2CCCc3ccccc3C2C1 (stereo unspecified)

MIC, ≤ 0.1 µg/mL:
O=C(C1CCCCC1)N1CC(=O)N2CCc3ccccc3C2C1 (stereo unspecified) [PRAZIQUANTEL]
O=C(C1CCCCC1)N1CC(=O)N2CCCc3ccccc3C2C1 (stereo unspecified) [EPSIPRANTEL]

Reference: ChEMBL document CHEMBL1124605, “Synthesis and anthelmintic activity of a series of pyrazino[2,1-a][2]benzazepine derivatives” (1989)
